Experimental data as given in ChEMBL document CHEMBL1140995, “Synthesis and biological evaluation of aminomethylphenol derivatives as inhibitors of the murine GABA transporters mGAT1-mGAT4” (Eur J Med Chem, 2008).

Tests used:
[1] = molecular target: T1, GABA transporter 4 (Mus musculus) (UniProt P31650); test: Inhibition of [3H]GABA uptake at mouse GAT4 expressed in HEK cells assessed as remaining [3H]GABA uptake at 100 uM relative to control; format: cell-based; settings: HEK293
T1 sequence (whole entry): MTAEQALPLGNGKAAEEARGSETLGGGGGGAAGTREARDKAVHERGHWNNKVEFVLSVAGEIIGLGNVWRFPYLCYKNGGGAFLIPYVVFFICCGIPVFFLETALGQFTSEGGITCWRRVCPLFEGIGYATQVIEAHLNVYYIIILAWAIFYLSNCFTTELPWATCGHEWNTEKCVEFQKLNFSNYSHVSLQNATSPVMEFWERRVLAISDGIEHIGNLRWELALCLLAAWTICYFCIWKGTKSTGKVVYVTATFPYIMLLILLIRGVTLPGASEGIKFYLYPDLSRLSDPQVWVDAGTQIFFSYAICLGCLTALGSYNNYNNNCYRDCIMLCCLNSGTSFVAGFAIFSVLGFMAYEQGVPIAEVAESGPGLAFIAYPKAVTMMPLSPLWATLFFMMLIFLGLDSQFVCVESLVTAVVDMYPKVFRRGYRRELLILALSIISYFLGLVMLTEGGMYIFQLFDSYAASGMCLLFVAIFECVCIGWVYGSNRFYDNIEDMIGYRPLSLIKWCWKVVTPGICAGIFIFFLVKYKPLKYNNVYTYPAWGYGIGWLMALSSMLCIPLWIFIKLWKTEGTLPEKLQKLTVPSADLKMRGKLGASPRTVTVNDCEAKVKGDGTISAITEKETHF
In short: (§1)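 Stably transfected HEK cells were trypsinized, washed in PBS, and resuspended in Krebs-Tris buffer pH 7.2 at about 100,000 cells/well. They were pre-equilibrated 25 min at 37 °C with compound in 1% DMSO, then given 8 nM [³H]GABA plus 32 nM unlabeled GABA for 4 min.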

[2] = molecular target: T2, GABA transporter 3 (Mus musculus) (UniProt P31649); test: Inhibition of [3H]GABA uptake at mouse GAT3 expressed in HEK cells assessed as remaining [3H]GABA uptake at 100 uM relative to control; format: cell-based; settings: HEK293; in short: as §1
T2 sequence (whole entry): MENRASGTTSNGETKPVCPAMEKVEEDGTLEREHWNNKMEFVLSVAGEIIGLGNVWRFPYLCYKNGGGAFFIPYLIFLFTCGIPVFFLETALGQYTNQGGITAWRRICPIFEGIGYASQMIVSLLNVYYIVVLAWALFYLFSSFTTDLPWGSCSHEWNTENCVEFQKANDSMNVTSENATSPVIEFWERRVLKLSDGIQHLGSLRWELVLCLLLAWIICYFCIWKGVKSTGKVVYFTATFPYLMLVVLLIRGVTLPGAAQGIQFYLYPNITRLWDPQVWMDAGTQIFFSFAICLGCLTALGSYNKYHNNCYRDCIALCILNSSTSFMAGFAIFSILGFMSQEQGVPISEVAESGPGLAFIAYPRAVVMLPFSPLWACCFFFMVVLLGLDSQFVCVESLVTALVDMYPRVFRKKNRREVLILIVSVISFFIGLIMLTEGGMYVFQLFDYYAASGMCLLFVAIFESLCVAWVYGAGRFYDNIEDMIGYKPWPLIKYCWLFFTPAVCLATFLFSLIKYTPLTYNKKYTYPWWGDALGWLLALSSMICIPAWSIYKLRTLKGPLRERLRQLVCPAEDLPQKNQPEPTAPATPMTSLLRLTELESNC

[3] = molecular target: Sodium- and chloride-dependent GABA transporter 1 (Mus musculus) (UniProt P31648); test: Inhibition of [3H]GABA uptake at mouse GAT1 expressed in HEK cells assessed as remaining [3H]GABA uptake at 100 uM relative to control; format: cell-based; settings: HEK293; in short: as §1
[4] = molecular target: T3, GABA transporter 2 (Mus musculus) (UniProt P31651); test: Inhibition of [3H]GABA uptake at mouse GAT2 expressed in HEK cells assessed as remaining [3H]GABA uptake at 100 uM relative to control; format: cell-based; settings: HEK293
T3 sequence (whole entry): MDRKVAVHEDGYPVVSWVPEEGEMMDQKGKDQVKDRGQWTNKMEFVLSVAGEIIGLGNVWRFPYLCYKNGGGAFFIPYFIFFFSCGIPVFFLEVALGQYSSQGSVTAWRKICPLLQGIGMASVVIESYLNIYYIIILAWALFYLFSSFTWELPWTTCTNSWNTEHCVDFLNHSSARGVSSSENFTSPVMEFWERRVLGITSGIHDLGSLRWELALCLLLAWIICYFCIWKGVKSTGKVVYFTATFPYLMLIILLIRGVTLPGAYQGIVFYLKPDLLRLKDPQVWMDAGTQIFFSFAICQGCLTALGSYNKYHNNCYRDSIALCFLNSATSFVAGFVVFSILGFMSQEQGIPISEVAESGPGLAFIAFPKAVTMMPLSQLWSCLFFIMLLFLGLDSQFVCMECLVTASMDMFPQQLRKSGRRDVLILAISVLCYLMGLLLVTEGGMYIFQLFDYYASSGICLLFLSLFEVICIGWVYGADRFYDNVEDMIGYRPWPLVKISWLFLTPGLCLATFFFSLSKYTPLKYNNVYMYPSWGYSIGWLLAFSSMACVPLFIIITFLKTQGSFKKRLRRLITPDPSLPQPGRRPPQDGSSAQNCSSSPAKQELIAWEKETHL
In short: (§2)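 Stable mGAT2-HEK cells were trypsinized, PBS-washed, and suspended in Krebs-Tris pH 7.2 at about 200,000 cells/well. Cells were preincubated 25 min at 37 °C with compound (1% DMSO), then exposed to 20 nM [³H]GABA plus 20 nM unlabeled GABA for 10 min.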

GABA transporter 2 = molecular target: T4, GABA transporter 2 (Mus musculus, UniProt P31651); test: Inhibition of [3H]GABA uptake at mouse GAT2 expressed in HEK cells; format: cell-based, HEK293; in short: as §2
T4 sequence (P31651 whole entry): T3 sequence (whole entry)

GABA transporter 4 = molecular target: T5, GABA transporter 4 (Mus musculus, UniProt P31650); test: Inhibition of [3H]GABA uptake at mouse GAT4 expressed in HEK cells; format: cell-based, HEK293
T5 sequence (P31650 whole entry): T1 sequence (whole entry)

GABA transporter 3 = molecular target: T6, GABA transporter 3 (Mus musculus, UniProt P31649); test: Inhibition of [3H]GABA uptake at mouse GAT3 expressed in HEK cells; format: cell-based, HEK293
T6 sequence (P31649 whole entry): T2 sequence (whole entry)

[5] = molecular target: Sodium- and chloride-dependent GABA transporter 1 (Mus musculus, UniProt P31648); test: Inhibition of [3H]GABA uptake at mouse GAT1 expressed in HEK cells; format: cell-based, HEK293

Row | SMILES | Activity [1] [%] | Activity [2] [%] | Activity [3] [%] | Activity [4] [%] | IC50 (GABA transporter 2) [µM] | IC50 (GABA transporter 4) [µM] | IC50 (GABA transporter 3; read-out: pIC50 (converted)) [µM] | IC50 [5] [µM] | IC50 (GABA transporter 3; read-out: IC50) [µM]
1 | COc1ccc(C(OCCNCc2c(F)cc(F)c(O)c2F)(c2ccc(OC)cc2)c2ccc(OC)cc2)cc1 | 64 | 56 | 87 | 89 | – | – | – | – | –
2 | COc1ccc(C(OCCNCc2ccccc2O)(c2ccc(OC)cc2)c2ccc(OC)cc2)cc1 | – | – | – | – | 11.7 | 16.2 | 8.32 | 26.9 | –
3 | CCCCCCCCCCCCNCc1cccc(O)c1 | – | – | – | – | 15.1 | 25.1 | 5.62 | 20.9 | –
4 | CCCCCCCCCCCCNCc1ccc(OC)c(O)c1 | – | – | – | – | 12.6 | 8.71 | 2.69 | 12.3 | –
5 | COc1ccc(CNCCC=C(c2ccccc2)c2ccccc2)cc1O | – | – | – | – | 19.5 | 22.9 | 12 | 18.6 | –
6 | Oc1ccccc1CNCCC=C(c1ccccc1)c1ccccc1 | – | – | – | – | 14.5 | 14.8 | 7.76 | 33.1 | –
7 | Oc1cccc(CNCCC(c2ccccc2)c2ccccc2)c1 | – | – | – | – | 47.9 | 50.1 | 38 | 87.1 | –
8 | COc1ccc(C(OCCNCc2ccc(F)c(O)c2F)(c2ccc(OC)cc2)c2ccc(OC)cc2)cc1 | 82 | – | – | 54 | – | – | – | 85.1 | 10.2
9 | O=C(O)C1CCCN(CCC=C(c2ccccc2)c2ccccc2)C1 (configuration not stated) | – | – | – | – | 372 | 275 | 195 | 0.692 | –
10 | COc1ccc(C(OCCNCc2cc(F)c(O)c(F)c2)(c2ccc(OC)cc2)c2ccc(OC)cc2)cc1 | 67 | 51 | 59 | 64 | – | – | – | – | –
11 | COc1ccc(C(OCCNCc2cccc(O)c2)(c2ccc(OC)cc2)c2ccc(OC)cc2)cc1 | – | – | – | – | 12.9 | 7.76 | 9.55 | 43.7 | –
12 | Oc1ccccc1CNCCC(c1ccccc1)c1ccccc1 | – | – | – | – | 18.2 | 25.1 | 24.5 | 52.5 | –

The next lines start with the values.

Row | Activity [1] [%] | Activity [2] [%] | Activity [3] [%] | Activity [4] [%] | IC50 (GABA transporter 2) [µM] | IC50 (GABA transporter 4) [µM] | IC50 (GABA transporter 3; read-out: pIC50 (converted)) [µM] | IC50 [5] [µM] | IC50 (GABA transporter 3; read-out: IC50) [µM] | SMILES
13 | – | – | – | 56 | – | – | – | – | – | COc1ccc(C(OCCN2CCC[C@H](C(=O)O)C2)(c2ccc(OC)cc2)c2ccc(OC)cc2)cc1
14 | – | – | – | – | 490 | 25.7 | 25.7 | 13.5 | – | O=C(O)C1=CCCNC1 [GUVACINE]
15 | – | – | – | – | 631 | 851 | 240 | 0.148 | – | O=C(O)C1=CCCN(CCON=C(c2ccccc2)c2ccccc2)C1
16 | – | – | – | – | 20.9 | 14.5 | 8.91 | 25.7 | – | COc1ccc(C(OCCNCc2ccc(OC)c(O)c2)(c2ccc(OC)cc2)c2ccc(OC)cc2)cc1
17 | – | – | – | – | 28.8 | 63.1 | 18.6 | 58.9 | – | CCCCCCCCCCCCNCc1ccccc1O
18 | 76 | 66 | 70 | 82 | – | – | – | – | – | Oc1c(F)cc(CNCCC=C(c2ccccc2)c2ccccc2)cc1F
19 | – | – | – | – | 17.8 | 20.9 | 7.94 | 28.8 | – | Oc1cccc(CNCCC=C(c2ccccc2)c2ccccc2)c1
20 | 73 | 64 | – | 52 | – | – | – | 0.132 | – | Cc1ccsc1C(=CCCN1CCC[C@@H](C(=O)O)C1)c1sccc1C [TIAGABINE]
